As usually defined, the EC50 is the concentration needed to bring the measured effect to its halfway point.

These results are taken from ChEMBL document CHEMBL3576824, “Phenolic diterpenoid derivatives as anti-influenza a virus agents” (ACS Med Chem Lett, 2015).

Calls of active or inactive are those of the source. Where only a bound is given, the exact number is not on record here.

In experiment [1] the test system is Influenza A virus. As to the kind of experiment: Antiviral activity against oseltamivir/amantadine-resistant Influenza A virus (A/Puerto Rico/8/1934(H1N1)) infected in MDCK cells assessed as protection against virus-induced cytocidal effect after 48 hrs by CellTiter-Glo assay. The experiment is classed as functional, organism-based. An outline of the steps:
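Cytocidal protection assay in MDCK cells. EC50 is the concentration (μM) protecting cells by 50% from the virus's cytocidal effect, given as mean ± SD from at least three independent tests.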
For orientation: Cellular ATP, detected with luciferase, serves as a proxy for viable cell number.

Experiment [2] relates to Influenza A virus. Kind of experiment: Antiviral activity against oseltamivir/amantadine-resistant Influenza A virus (A/Puerto Rico/8/1934(H1N1)) assessed as inhibition of viral infectivity in MDCK cells at 10 uM after 6 hrs by FITC conjugated anti-NP antibodies/DAPI staining-based confocal microscopic analysis. In kind it is functional, organism-based. The procedure, abridged: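 MDCK cells were infected at MOI = 1 in the presence of 10 μM compound for 6 h. Infected cells were stained with FITC-conjugated anti-NP antibody, with DAPI as nuclear stain, and imaged by confocal microscopy. Infected cells without compound served as control.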

Experiment [3] concerns Influenza A virus (A/Puerto Rico/8/1934(H1N1)). Kind of experiment: Inhibition of oseltamivir/amantadine-resistant Influenza A virus (A/Puerto Rico/8/1934(H1N1)) hemagglutinin-mediated hemolysis of chicken RBC at 10 uM preincubated with virus for 30 mins followed by RBC addition measured after 30 mins by microplate reader analysis. The procedure, abridged:
(§1)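 Erythrocyte-virus-compound mixture incubated at 37 °C for 30 min, then acidified to pH 5.2 with 0.15 M sodium acetate buffer to trigger HA-mediated hemolysis. OD540 of supernatants was measured. Hemolysis without compound is defined as 100%. Values are averages of two independent tests.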

Experiment [4] has the same test system. As to the kind of experiment: Inhibition of oseltamivir/amantadine-resistant Influenza A virus (A/Puerto Rico/8/1934(H1N1)) hemagglutinin-mediated hemolysis of chicken RBC preincubated with virus for 30 mins followed by RBC addition measured after 30 mins by microplate reader analysis. The procedure, abridged: as §1
Setting [5] is: Influenza A virus, A/Puerto Rico/8/1934(H1N1), MDCK, 48 h, read-out: EC50.

`COC(=O)[C@@]1(C)CCC[C@]2(C)c3cc(OCCC(=O)O)ccc3CC[C@@H]12`: the EC50 in the experiment with Influenza A virus [1] (setting [5]) is greater than 25000 nM.
`C[C@]1(C(=O)O)CCC[C@]2(C)c3cc(OC(=O)CCC(=O)O)ccc3CC[C@@H]12`: the EC50 in the experiment with Influenza A virus [1] (setting [5]) came out at 18700 nM.
In the case of `COC(=O)[C@@]1(C)CCC[C@]2(C)c3cc(OC(=O)C(C)F)ccc3CC[C@@H]12` (stereo not given in full), the EC50 in the experiment on Influenza A virus [1] (setting [5]) was found to be 150 nM.
On to `COC(=O)[C@@]1(C)CCC[C@]2(C)c3cc(OC(=O)CCCC(=O)O)ccc3CC[C@@H]12`, for which the EC50 in the experiment on Influenza A virus [1] (setting [5]) turned out to be 370 nM.
The same measure, in the same setting: then `CNC(=O)[C@@]1(C)CCC[C@]2(C)c3cc(O)ccc3CC[C@@H]12`, with greater than 34800 nM; and `COC(=O)[C@@]1(C)CCC[C@]2(C)c3cc(OC(C)=O)ccc3CC[C@@H]12`, with 140 nM.
In the case of `COC(=O)[C@@]1(C)CCC[C@]2(C)c3cc(OC(=O)CCCCCBr)ccc3CC[C@@H]12`, in the experiment on Influenza A virus [1] (setting [5]), the EC50 was found to be 190 nM.
On to `COC(=O)[C@@]1(C)CCC[C@]2(C)c3cc(OC(=O)CCCCBr)ccc3CC[C@@H]12`, for which, in the experiment with Influenza A virus [1] (setting [5]), the EC50 was determined as 420 nM.
On to `COC(=O)[C@@]1(C)CCC[C@]2(C)c3cc(OC)ccc3C(=O)C[C@@H]12`, for which, in the experiment with Influenza A virus [1] (setting [5]), the EC50 came out at 3600 nM.
`COC(=O)[C@@]1(C)CCC[C@]2(C)c3cc(OC(=O)C(C)C)ccc3CC[C@@H]12`: in the experiment on Influenza A virus [1] (setting [5]), the EC50 is 320 nM.
The same measure, in the same setting: then `C[C@]1(C(=O)OCc2ccccc2)CCC[C@]2(C)c3cc(OC(=O)CCC(=O)O)ccc3CC[C@@H]12`, with greater than 6500 nM.
As for `C[C@]1(C(=O)OCc2ccccc2)CCC[C@]2(C)c3cc(OCCC(=O)O)ccc3CC[C@@H]12`, in the experiment on Influenza A virus [1] (mdck), the EC50 entry is on record as “Not Active”.
Consider `COC(=O)[C@@]1(C)CCC[C@]2(C)c3cc(OC(=O)C4CC4)ccc3CC[C@@H]12`, for which the half-maximal effective concentration (EC50) in the experiment on Influenza A virus [1] (setting [5]) came out at 150 nM.
On to `COC(=O)[C@@]1(C)CCC[C@]2(C)c3cc(O)ccc3CC[C@@H]12`, for which the EC50 in the experiment with Influenza A virus [1] (setting [5]) came to 160 nM.
Turning to `COC(=O)[C@@]1(C)CCC[C@]2(C)c3cc(OC(=O)CCBr)ccc3CC[C@@H]12`, the EC50 with Influenza A virus [1] (setting [5]) was determined as 210 nM. For the same compound, in the experiment with Influenza A virus [2], the inhibition entry is “Active”.
Turning to `COC(=O)[C@@]1(C)CCC[C@]2(C)c3cc(OC(=O)CCCBr)ccc3CC[C@@H]12`, the EC50 in the experiment with Influenza A virus [1] (setting [5]) worked out at 570 nM.
As for `CCOC(=O)C1=C[C@@H](OC(CC)CC)[C@H](NC(C)=O)[C@@H](N)C1` [OSELTAMIVIR], the EC50 in the experiment on Influenza A virus [1] (setting [5]) was greater than 20000 nM. Moreover, the inhibition result in experiment [3] was “inactive”.
For `NC12CC3CC(CC(C3)C1)C2` [AMANTADINE], in the experiment on Influenza A virus [1] (setting [5]), the EC50 was greater than 20000 nM.
As to `C[C@]1(C(=O)OCc2ccccc2)CCC[C@]2(C)c3cc(O)ccc3CC[C@@H]12`, in the experiment with Influenza A virus [1] (setting [5]), the EC50 worked out at 1590 nM.
For the compound `CC(C)c1c(O)ccc2c1CC[C@H]1C(C)(C)CCC[C@]21C` [TOTAROL], the EC50 in the experiment with Influenza A virus [1] (setting [5]) stood at 3500 nM. In addition, in the experiment on Influenza A virus [2], the inhibition result was “Active”.
Regarding `COC(=O)[C@@]1(C)CCC[C@]2(C)c3cc(OC)ccc3CC[C@@H]12`, in the experiment on Influenza A virus [1] (setting [5]), the EC50 is 730 nM.
In the case of `C=CC(=O)Oc1ccc2c(c1)[C@@]1(C)CCC[C@](C)(C(=O)NC)[C@@H]1CC2`, the concentration giving a half-maximal response (EC50) in the experiment on Influenza A virus [1] (setting [5]) is greater than 29300 nM.
With `COC(=O)[C@@]1(C)CCC[C@]2(C)c3cc(OC(=O)CCC(=O)O)ccc3CC[C@@H]12`, the EC50 in the experiment with Influenza A virus [1] (setting [5]) was 180 nM.
As for `C[C@]1(C(=O)O)CCC[C@]2(C)c3cc(O)ccc3CC[C@@H]12` [PODOCARIC ACID], the EC50 in the experiment with Influenza A virus [1] (setting [5]) worked out at 18200 nM.
On the same count and under the same terms, for `C=CC(=O)Oc1ccc2c(c1)[C@@]1(C)CCC[C@](C)(C(=O)OCc3ccccc3)[C@@H]1CC2` the value was 480 nM.
`C=CC(=O)Oc1ccc2c(c1)[C@@]1(C)CCC[C@](C)(C(=O)OC)[C@@H]1CC2`: in the experiment with Influenza A virus [1] (setting [5]), the EC50 came to 640 nM. For the same compound, the inhibition entry in experiment [4] was “Dose-dependent effect”.
